According to ChEMBL document CHEMBL1133587, “Synthesis, biological activity, and molecular modeling of ribose-modified deoxyadenosine bisphosphate analogues as P2Y(1) receptor ligands” (J Med Chem, 2000):
Calls of active or inactive are those of the source. The calls are words filed in the database; no cut-off is given here.

Key:
Assay type in all cases: functional
[1] = target: P2Y purinoceptor 1 (Meleagris gallopavo) (UniProt P49652); experiment: (§1) Inhibition of 30 nM 2-MeSADP stimulation of 2PY1-mediated phospholipase C (PLC) activity in Turkey erythrocyte ghosts
Procedure, shortened: (§2)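 [3H]inositol-labelled turkey erythrocyte ghosts incubated 5 min at 30 °C, pH 7.0, with 1 µM GTPγS. Graded analogue was combined with 30 nM 2-MeSADP. Total [3H]inositol phosphates separated by anion-exchange chromatography. IC50 is 50% inhibition of the 2-MeSADP response. Maximal inhibition is 100 minus residual stimulation at the highest concentration. At least three membrane preparations, duplicate or triplicate assays.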

[2] = target: T1, P2Y purinoceptor 1 (Meleagris gallopavo, UniProt P49652); experiment: as §1
Procedure, shortened: as §2, with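 “chromatography.” for “chromatography. IC50 is 50% inhibition of the 2-MeSADP response.”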

[3] = target: P2Y purinoceptor 1 (Meleagris gallopavo) (UniProt P49652); experiment: (§3) In vitro stimulation of 2PY1 purinoceptor mediated phospholipase C (PLC) activity in Turkey Erythrocyte Ghosts
Procedure, shortened: (§4)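 Turkey erythrocytes labelled 18-24 h at 37 °C with 2-[3H]myo-inositol in inositol-free DMEM. Ghosts prepared by hypotonic lysis (about 175 µg protein). Incubated 5 min at 30 °C in Hepes pH 7.0 buffer with 1 µM GTPγS and graded nucleotide. Total [3H]inositol phosphates measured by anion-exchange chromatography. EC50 from four-parameter logistic fit. Efficacy given relative to maximal 2-MeSADP. At least three experiments, duplicate or triplicate.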

[4] = target: T1, P2Y purinoceptor 1; experiment: as §3; procedure, shortened: as §4
[5] = target: T1, P2Y purinoceptor 1; experiment: Inhibition of 30 nM 2-MeSADP stimulation of 2PY1-mediated phospholipase C (PLC) activity in Turkey erythrocyte ghosts; small decrease; procedure, shortened: as §2
[6] = target: P2Y purinoceptor 1 (Meleagris gallopavo) (UniProt P49652); experiment: Inhibition of 30 nM 2-MeSADP stimulation of 2PY1-mediated phospholipase C (PLC) activity in Turkey erythrocyte ghosts; NE=not effective
Procedure, shortened: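 Turkey erythrocytes were labelled with 2-[3H]myo-inositol in inositol-free DMEM for 18-24 h at 37 °C, then lysed hypotonically to make ghosts. Ghosts (about 175 µg protein) were incubated 5 min at 30 °C in KCl/Hepes medium at pH 7.0 with 1 µM GTPγS, 30 nM 2-MeSADP and the test nucleotide. Total [3H]inositol phosphates were measured by anion exchange. IC50 came from logistic fits, with at least three experiments.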

T1 sequence (P49652 whole entry): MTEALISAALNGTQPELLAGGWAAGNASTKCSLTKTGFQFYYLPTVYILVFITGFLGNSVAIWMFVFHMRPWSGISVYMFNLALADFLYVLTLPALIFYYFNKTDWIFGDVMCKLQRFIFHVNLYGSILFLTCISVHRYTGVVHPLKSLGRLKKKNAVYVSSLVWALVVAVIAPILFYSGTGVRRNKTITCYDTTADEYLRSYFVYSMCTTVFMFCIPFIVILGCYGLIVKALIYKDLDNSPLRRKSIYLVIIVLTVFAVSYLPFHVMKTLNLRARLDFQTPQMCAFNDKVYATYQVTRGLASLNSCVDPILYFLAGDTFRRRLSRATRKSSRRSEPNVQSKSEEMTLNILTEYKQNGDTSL
P2Y purinoceptor 1 (Meleagris gallopavo), sequence (P49652 whole entry): as above

Row | SMILES | Max inhibition [1] | IC50 [2] | Max increase [3] | EC50 [4] | IC50 [5] | Max inhibition [6]
1 | CNc1nc(Cl)nc2c1ncn2[C@H]1C[C@H](OP(=O)(O)O)[C@@H](COP(=O)(O)O)O1 | 95% | – | – | – | – | –
2 | CNc1nc(Cl)nc2c1ncn2C1COC(COP(=O)(O)O)C(OP(=O)(O)O)C1 (stereo not given) | 100% | 566 nM | – | – | – | –
3 | Nc1ncnc2c1ncn2C1CN(CCP(=O)(O)O)CC(COP(=O)(O)O)O1 (stereo not given) | 37% | – | – | – | Partially active | –
4 | CNc1nc(N)nc2c1ncn2[C@H]1C[C@H](OP(=O)(O)O)[C@@H](COP(=O)(O)O)O1 | 96% | – | 4% | – | – | –
5 | Nc1ncnc2c1ncn2C1CN(CCP(=O)(O)O)CC(COP(=O)(O)OP(=O)(O)OP(=O)(O)O)O1 (stereo not given) | – | – | – | – | Partially active | –
6 | Nc1ncnc2c1ncn2C1CC(OP(=O)(O)O)C2(COP(=O)(O)O)CC12 (stereo not given) | – | – | 92% | 155 nM | – | inactive
7 | CNc1nc(SC)nc2c1ncn2[C@H]1C[C@H](OP(=O)(O)O)[C@@H](COP(=O)(O)O)O1 | 94% | – | 6% | – | – | –
8 | Nc1ncnc2c1ncn2[C@@H]1CO[C@H](COP(=O)(O)O)[C@@H](OP(=O)(O)O)C1 | – | – | 100% | – | – | inactive
9 | Nc1ncnc2c1ncn2C1CN(CCP(=O)(O)O)CC(COP(=O)(O)OP(=O)(O)O)O1 (stereo not given) | – | – | 11% | – | – | inactive

Now from value to compound, other results behind:

Row | Max inhibition [1] | IC50 [2] | Max increase [3] | EC50 [4] | IC50 [5] | SMILES | Max inhibition [6]
10 | 74% | 5420 nM | 26% | 6510 nM | – | CNc1nc(N)nc2c1ncn2[C@@H]1C[C@H](COP(=O)(O)O)[C@H](OP(=O)(O)O)C1 | –
11 | 100% | 1640 nM | – | – | – | CNc1ncnc2c1ncn2C1COC(COP(=O)(O)O)C(OP(=O)(O)O)C1 (stereo not given) | –
12 | 42% | 40000 nM | 50% | 18900 nM | – | Nc1ncnc2c1ncn2C12CC(OP(=O)(O)O)C(COP(=O)(O)O)C1C2 (stereo not given) | –
13 | 47% | – | – | – | Partially active | C[C@H]1O[C@@H](n2cnc3c(N)ncnc32)[C@H](OP(=O)(O)O)[C@@H]1OP(=O)(O)O | –
14 | 100% | 148 nM | – | – | – | CNc1ncnc2c1ncn2[C@@H]1C[C@H](COP(=O)(O)O)[C@H](OP(=O)(O)O)C1 | –
15 | 100% | 157 nM | – | – | – | CNc1ncnc2c1ncn2C1CC(OP(=O)(O)O)C2(COP(=O)(O)O)CC12 (stereo not given) | –
16 | 100% | 51.6 nM | – | – | – | CNc1nc(Cl)nc2c1ncn2[C@H]1C[C@@H](OP(=O)(O)O)[C@]2(COP(=O)(O)O)C[C@H]12 | –
17 | 100% | 805 nM | – | – | – | CNc1nc(Cl)nc2c1ncn2[C@@H]1C[C@H](OP(=O)(O)O)C1COP(=O)(O)O (stereo not given in full) | –
18 | 82% | 2370 nM | 18% | 9350 nM | – | CNc1ncnc2c1ncn2C1COC(COP(=O)(O)OP(=O)(O)OP(=O)(O)O)C(O)C1 (stereo not given) | –
19 | 73% | 2530 nM | 27% | 7210 nM | – | Nc1ncnc2c1ncn2[C@@H]1C[C@H](COP(=O)(O)O)[C@H](OP(=O)(O)O)C1 | –
